Screening results as filed in PubChem.
E-sel inducer – E-selectin induction in HUVECs, primary screen, imaging, HUVEC, immunofluorescence imaging, single point | normalized: neutral wells 0, TNF-alpha wells 100 | activation, % at 7.58 µM | P16581 | actives 0.37% (n = 260,000) | AID 686992, 2013;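 active means mean E-selectin-positive cell signal at least 10% of the positive control, reached in at least 60% of replicates, without over 20% cell loss; inconclusive means no rule given, readout overlaps actives, possibly toxicity-flagged; inactive means the rest, including those meeting only one limit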
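System: HUVEC, human umbilical vein endothelial cells; quantity: 3,000 cells/well; buffer or medium: EGM-2 medium, gelatin-coated wells; dosing: single-point compound dose; detection: immunofluorescence imaging; evaluation: % PE-positive cells; benchmarks: TNF-alpha, DMSO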
MLL AF4-AF9 inh – inhibitors of AF4 peptide binding to AF9, primary screen, biochemical, AlphaScreen, biotin-AF4 peptide, FLAG-AF9, single point | inhibition, % at 10 µM | actives 0.47% (n = 350,000);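 active means every replicate reaching a set inhibition limit, whatever the replicate mean, cut at about 25% in these data; inconclusive means mean inhibition reaches that limit but some replicates miss it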;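 further: 0% = plate neutral control median and 100% = total signal loss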
RAD54 branch – inhibitors of human RAD54 branch migration, primary screen, biochemical, fluorescence, single point | DNA repair and recombination protein RAD54-like (Homo sapiens), Q92698 | RAD54 Holliday junction branch migration, FAM/BHQ fluorescence | inhibition, % at 10.4 µM | actives 0.14% (n = 360,000) | AID 602329, 2012;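 active means mean normalized replicate activity at least 40 and at least half of replicates scoring 40 or more; inconclusive means only one of the two criteria met; inactive means mean below 40 and under half of replicates reaching 40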;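 further: 0% = median of neutral control wells and 100% = median of positive control wells; inhibitors cause a drop in the FAM fluorescence signal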
RAD52 inh – RAD52 DNA annealing inhibitors, primary screen, biochemical, FRET, single point, set 2; DNA repair protein RAD52 homolog (Homo sapiens), P43351; recombinant RAD52 DNA annealing, FRET fluorescence; inhibition, % at 18.7 µM; actives 0.46% (n = 360,000);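 active means every replicate showing at least 50% inhibition; inconclusive means mean inhibition at least 50% but not in every replicate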
Target sequence (P43351 whole entry, looked up): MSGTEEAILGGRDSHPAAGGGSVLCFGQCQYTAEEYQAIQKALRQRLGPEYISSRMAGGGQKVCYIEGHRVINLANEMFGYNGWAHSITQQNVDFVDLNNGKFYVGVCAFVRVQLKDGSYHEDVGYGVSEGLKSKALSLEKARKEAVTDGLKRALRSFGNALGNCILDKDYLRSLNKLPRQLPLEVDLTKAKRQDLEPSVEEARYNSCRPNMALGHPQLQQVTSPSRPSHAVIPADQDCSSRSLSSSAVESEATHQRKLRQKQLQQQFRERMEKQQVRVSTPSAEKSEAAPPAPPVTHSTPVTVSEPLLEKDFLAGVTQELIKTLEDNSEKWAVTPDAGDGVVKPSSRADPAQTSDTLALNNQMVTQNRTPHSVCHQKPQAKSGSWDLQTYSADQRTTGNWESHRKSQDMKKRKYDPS
rRNA inh HTS – reduced GFP signal of wild-type E. coli, primary screen, bacterial rRNA inhibitor project, GFP/RFP fluorescence, OD600, single point; actives 1.6% (n = 350,000); E. coli WT GFP vs humanized-ribosome RFP mutants, 24 h; active compounds read low; DMSO median 0, no signal -100; GFP signal change (wild-type ribosome), % (test concentration not listed);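 active means significant combined selectivity score with lowered wild-type GFP, culture density cut under 30%, mutant RFP and density less affected; inactive means any of these conditions unmet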
GSIS activator – GLuc luminescence reporter in INS-1E cells, primary screen for activators of glucose-dependent secretion of insulin; INS-1E GLuc reporter insulin secretion, 2-3 h; activation, % at 16.6 µM; actives 0.61% (n = 370,000);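 active means lowest replicate activation of at least 40%, so every replicate reaches that level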;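 further: 0% = median of neutral control wells and 100% = median of IBMX positive control wells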
RAD52 DNA ctr – DNA-binding compounds via dye displacement, dose response, artefact control for RAD52 inhibitor project, biochemical, fluorescence polarization, cherry-pick; actives 8% (n = 1,000); Salmon sperm DNA/acridine orange FP displacement; shares compounds with RAD52 inh; AC50, µM; AID 652128, 2013;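 active means fitted half-maximal concentration for signal loss at or below twice the highest dose tested, in every separate run, actives reach about 64 µM in these data; inconclusive means runs disagree, or flat partial signal loss, or poor fit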
AID977621 – growth inhibition of wild-type GFP E. coli, dose response, H69 mutant RFP, cherry-pick | AID 977621, 2014 | activity change, negative = inhibition at 50 µM | shares compounds with rRNA inh HTS | E. coli wild-type GFP strain growth, fluorescence, 24 h | 1,900 tested, under 10 active;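 active means Wild-type ribosome reporter drop at least double the humanized mutant ribosome reporter drop, growth loss under a set limit; inconclusive means no clear call, values can overlap the other calls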;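 further: wild-type GFP and H69 mutant RFP strains grown together 50/50 in each well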
AID977628 – E. coli growth inhibition, wild-type GFP versus h24 humanized RFP strain, dose response, h24 mutant RFP vs wild-type GFP, cherry-pick. shares compounds with rRNA inh HTS. E. coli WT GFP strain growth, fluorescence, 24 h. activity change, negative = inhibition at 50 µM. 1,900 tested, under 10 active. AID 977628, 2014;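 active means compound lowering the normal-ribosome reporter at least twice as much as the humanized-ribosome reporter, growth loss under a set limit; inconclusive means no clear call, values can overlap the other calls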;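 further: wild-type GFP and h24 humanized RFP strains co-cultured 1 to 1 per well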
The depositor's hits bear a star; i = inactive; ? = inconclusive; · = no result given. Shown are actives, neighbours in structure and some others; about 2.6% of the full set was active somewhere.

SMILES	E-sel inducer	MLL AF4-AF9 inh	RAD54 branch	RAD52 inh	rRNA inh HTS	GSIS activator	RAD52 DNA ctr	others
O=C(C[C@H]1CC[C@H](NC(=O)C2CCC2)[C@@H](CO)O1)NC1CCC1	-0.9	-3.8	-18.0	6.3	2.1	14.2	·
Cc1noc(C)c1NC(=O)N(C)C[C@H]1Oc2ccc(NS(=O)(=O)c3ccc(F)cc3)cc2CC(=O)N([C@H](C)CO)C[C@@H]1C	·	·	·	·	1.1	6.7	·
NC(=O)C1(N2CCCCC2)CCN(S(=O)(=O)c2ccccc2)CC1	-0.1	-0.6	-1.6	-4.2	5.7	0.1	·
COC(=O)CSc1ccc2nnc(-c3ccc(F)cc3)n2n1	·	4.5	-3.4	1.9	2.5	24.2	·
CCOC(=O)c1c(-c2ccccc2)oc2ccc(OCC(O)CN(C)C)cc12 (stereo unspecified)	·	13.5	32.1	43.2	-59.2	37.4	i
CCc1ccc(OCCNc2cc(N3CCNC(C)C3)ccc2[N+](=O)[O-])cc1 (stereo unspecified)	3.5	36.6*	3.8	10.9	-60.2	-38.5	i
CN1CCN(CCCNC(=O)c2ccc(/C=C3\Sc4ccccc4N(Cc4ccccc4F)C3=O)cc2)CC1	-0.2	36.3*	·	89.9*	-57.5	120.1*	i
CCN(CC)CCCN(C(=O)c1ccco1)c1nc(-c2ccc(C)cc2)cs1	1.3	16.5	25.2	51.7*	-34.3*	-4.9	i	AID977621=?;AID977628=?
CC(C)n1c2ccccc2c2cc([N+](=O)[O-])ccc21	-0.2	5.1	·	-20.5	5.4	-2.9	·
Cc1cccc(S(=O)(=O)N2CC[C@@H]3[C@@H](CO)Nc4ccc(C#Cc5ccccc5F)cc4[C@@H]32)c1	0.4	0.4	4.3	-15.2	-1.7	-2.3	·
C[C@H]1CN([C@@H](C)CO)C(=O)Cc2cc(NC(=O)Nc3ccc4c(c3)OCO4)ccc2O[C@H]1CN(C)CC1CCCCC1	-0.4	17.1	16.5	12.8	-0.2	-10.7	·
COc1ccnc(N2CCN(c3ccc(Cl)cc3)CC2)c1C#N	·	-0.8	-6.5	-15.0	8.0	-25.2	·
C[C@H]1CN([C@@H](C)CO)C(=O)c2cccc(NS(=O)(=O)c3ccc(F)cc3)c2O[C@@H]1CN(C)C(=O)Nc1ccc(F)cc1	-0.6	-3.0	-3.0	2.9	-0.5	-2.0	·
CS(=O)(=O)NCCSc1cc(C(F)(F)F)nc2ccccc12	0.9	-2.7	·	-7.3	-19.6*	12.0	·	AID977628=?
N#Cc1ccc(N)cc1OCCCN1CCCCC1	-0.1	5.9	0.9	86.1*	-2.1	·	i
Cc1ccc(C(=O)N/C(=C\c2ccc(-c3cccc([N+](=O)[O-])c3)o2)C(=O)NCCCN(C)C)cc1	-0.1	13.4	19.4	66.9*	-29.2*	·	i
O=C(C[C@H]1C[C@H]2c3cc(NC(=O)NC4CCCC4)ccc3O[C@H]2[C@@H](CO)O1)NCc1ccc(Cl)cc1	-0.8	0.4	0.7	3.7	-0.6	12.4	·
COc1cc(OC)nc(Nc2nc(C(N)CCc3ccccc3)cs2)n1 (stereo unspecified)	0.2	6.2	12.7	62.3*	-35.7	-17.4	i
Cc1ccc(-n2c(C)c(C)c3c(N)ncnc32)cc1	·	12.8	·	2.3	-6.7	15.1	·
O=C(Nc1cc(S(=O)(=O)N2CCOCC2)ccc1N1CCOCC1)c1ccc([N+](=O)[O-])s1	·	5.5	-4.2	-4.0	-18.0*	-9.7	·	AID977621=?;AID977628=-1.88
COCC(=O)Nc1ccc2c(c1)[C@@H]1C[C@H](CC(=O)NCc3ccc(OC)cc3)O[C@H](CO)[C@@H]1O2	0.4	0.5	11.0	18.3	0.4	-1.1	·
COc1ccc(OC)c(/C=N/NC(=O)c2cc[n+](CC(=O)c3ccccc3)cc2)c1	·	6.8	9.2	56.6*	9.0	16.2	i
CC(C)C#Cc1ccc2c(c1)O[C@@H](CN(C)C(=O)Cc1ccccn1)[C@H](C)CN([C@@H](C)CO)S2(=O)=O	4.1	3.1	3.2	-22.2	3.7	-8.1	·
c1ccc2c(c1)oc1c(NCCN3CCOCC3)ncnc12	·	·	6.8	·	·	·	·
CCc1c(C2CC2)ncn1Cc1cccc(-c2ccccc2)c1	0.0	21.5	·	77.5*	-54.0	-5.9	i
SMILES	E-sel inducer	MLL AF4-AF9 inh	RAD54 branch	RAD52 inh	rRNA inh HTS	GSIS activator	RAD52 DNA ctr	others
Cc1cc(N2CCN(C)CC2)nc2ccc(NC(=S)NCc3cccs3)cc12	·	·	38.4	63.4*	-23.4*	-5.6	i
Nc1ccc2nc(-c3ccc(Cl)cc3)[nH]c2c1	2.9	?	7.3	50.9*	-17.1*	·	i	AID977628=-8.79
COc1ccc(NC(=O)N2CCCCN3[C@H](CO)[C@@H](c4ccc(C#Cc5ccccn5)cc4)[C@@H]3C2)cc1	-0.1	-1.0	9.9	15.4	-1.8	-47.6	·
Cc1noc(C)c1NC(=O)Nc1cccc2c1O[C@@H](CN(C)Cc1ccc(C(=O)Nc3ccccc3N)cc1)[C@@H](C)CN([C@H](C)CO)C2=O	-0.1	4.6	·	10.8	1.8	3.3	·
CCCCCCOc1ccc(/C(C)=N/NC2=NCCN2)cc1	4.3	?	43.7	54.3*	-53.2	16.9	i
C[C@H](CO)N1C[C@H](C)[C@H](CN(C)C(=O)Nc2ccc(C(F)(F)F)cc2)Oc2ccc(NC(=O)CCCCCC(=O)Nc3ccccc3N)cc2C1=O	0.1	-0.3	·	4.3	-1.6	5.3	·
CCCCCC(=O)NNC(=S)NC(=O)c1cccc([N+](=O)[O-])c1	·	·	-13.2	·	·	11.4	·
O=C(NCC1CCCCC1)C1(CC2CC(c3ccc(Cl)cc3)=NO2)CCNCC1 (stereo unspecified)	-0.2	9.0	11.0	66.9*	-54.9	·	i
COc1ccc(-c2cc(C(=O)O)c3c(C)nn(-c4ccccn4)c3n2)cc1	·	·	·	·	·	-3.5	·
COc1cc(-c2ccc(N3C(c4ccsc4)=Cc4ccc(F)cc4C3c3c[nH]c4ccc(C#N)cc34)cc2)cc(OC)c1OC (stereo unspecified)	0.3	-2.0	·	71.0*	-25.4*	-29.1	i	AID977621=-5.62;AID977628=-2.06
